Experimental data reported in ChEMBL document CHEMBL1135862, “Bioactive 4-substituted-6-methyl-2-pyrones with promising cytotoxicity against A2780 and K562 cell lines” (Bioorg Med Chem Lett, 2002).

Legend:
[1] = system: A2780; assay: Inhibitory concentration in vitro for cytotoxic activity against A 2780 human ovarian carcinoma cells; assay type: functional, cell-based
Method in brief: (§1)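 MTT assay in 96-well plates, seeding 400–1000 cells/well. Cells recover 24 h, then drug in medium is added, three wells per dose. Incubate 5 days at 37 °C in 5% CO₂. Add MTT (3 mg/mL) for 3 h, dissolve formazan in DMSO, read at 540 nm minus 620 nm. Percent growth inhibition per dose comes from duplicate experiments, reported as mean and SD; IC50 is derived from these.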

[2] = system: Bacillus subtilis; assay: Antimicrobial activity against Bacillus subtilis after 96 hr incubation; assay type: functional; design: concentration or dose not given beside the values
Method in brief: (§2)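 Agar diffusion on cellulose disks loaded with 200 µg compound each. Bacteria read after 96 h, yeasts after 48 h. Activity is recorded as the radius in mm, or percent, of the inhibition zone. Squalestatin S1 (200 µg/disk) served as control in the yeast assay.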

[3] = system: Candida albicans; assay: Antimicrobial activity against Candida albicans after 48 hr incubation; assay type: functional; method in brief: as §2
[4] = system: Escherichia coli; assay: Antimicrobial activity against Escherichia coli after 96h incubation; assay type: functional; method in brief: as §2
[5] = system: Escherichia coli; assay: Antimicrobial activity against the Escherichia coli after 96 hr incubation; assay type: functional; design: concentration or dose not given beside the values; method in brief: as §2
[6] = system: K562; assay: Inhibitory concentration in vitro for cytotoxic activity against K 562 human chronic myelogenous leukemia cells; assay type: functional, cell-based; method in brief: as §1
[7] = system: Schizosaccharomyces pombe; assay: (§3) Antimicrobial activity against Schizosaccharomyces pombe after 48 hr incubation; assay type: functional; design: concentration or dose not given beside the values; method in brief: as §2
[8] = system: Schizosaccharomyces pombe; assay: as §3; assay type: functional; method in brief: as §2
[9] = system: Saccharomyces cerevisiae; assay: Antimicrobial activity against Saccharomyces cerevisiae after 48 hr incubation; assay type: functional; method in brief: as §2
[10] = system: Staphylococcus aureus; assay: Antimicrobial activity against Staphylococcus aureus after 96h incubation; assay type: functional; method in brief: as §2
[11] = system: Bacillus subtilis; assay: Antimicrobial activity against Bacillus subtilis after 96h incubation; assay type: functional; method in brief: as §2
[12] = system: Staphylococcus aureus; assay: The compound was evaluated for anti microbial activity against Staphylococcus aureus after 96 hr incubation; assay type: functional; design: concentration or dose not given beside the values; method in brief: as §2
[13] = system: Candida albicans; assay: Anti fungal activity against Candida albicans after 48 hr incubation; assay type: functional; design: concentration or dose not given beside the values; method in brief: as §2
[14] = system: Saccharomyces cerevisiae; assay: Compound was evaluated for anti fungal activity against Saccharomyces cerevisiae after 48 hr incubation; assay type: functional; method in brief: as §2

Compound | IC50 [1] | Inhibition [2] | Inhibition [3] | Inhibition [4] | Inhibition [5] | IC50 [6] | Inhibition [7] | Inhibition [8] | Inhibition [9] | Inhibition [10] | Inhibition [11] | Inhibition [12] | Inhibition [13] | Inhibition [14]
Cc1cc(CCc2ccccc2)cc(=O)o1 | > 50 µM | 20.5% | 0 mm | 20 mm | 22.7% | > 50 µM | 11.4% | 10 mm | 0 mm | 0 mm | 18 mm |  |  | 
Cc1cc(-c2ccc(C=O)cc2)cc(=O)o1 | 19.2 µM | 20.5% | 0 mm | 15 mm | 17% | 26 µM | 15.9% | 14 mm | 0 mm | 18 mm | 18 mm | 20.5% |  | 
CCCCCCC#Cc1cc(C)oc(=O)c1 | 3.4 µM | 19.3% | 0 mm | 17 mm | 19.3% | 20.3 µM | 54.5% | 48 mm | 0 mm | 18 mm | 17 mm | 20.5% |  | 
C#Cc1cc(C)oc(=O)c1 | 3.1 µM | 19.3% | 36 mm | 16 mm | 18.2% | 2 µM | 45.5% | 40 mm | 40 mm | 30 mm | 17 mm | 34.1% | 40.9% | 45.4%
Cc1cc(-c2ccc(Cl)cc2)cc(=O)o1 | > 50 µM | 20.5% | 0 mm | 20 mm | 22.7% | > 50 µM |  | 0 mm | 0 mm | 20 mm | 18 mm | 22.7% |  | 
CCCCc1cc(C)oc(=O)c1 | > 50 µM | 22.7% | 0 mm | 22 mm | 25% | > 50 µM |  | 0 mm | 0 mm | 0 mm | 20 mm |  |  | 
COc1ccc(-c2cc(C)oc(=O)c2)cc1 | > 50 µM | 19.3% | 0 mm | 20 mm | 22.7% | > 50 µM | 22.7% | 20 mm | 0 mm | 0 mm | 17 mm |  |  | 
CCCCCC#Cc1cc(C)oc(=O)c1 | 2.9 µM | 21.6% | 22 mm | 19 mm | 21.6% | 11.1 µM | 56.8% | 50 mm | 0 mm | 21 mm | 19 mm | 23.9% | 25% | 
CCCCCCCCc1cc(C)oc(=O)c1 |  | 21.6% | 20 mm | 22 mm | 25% |  | 34.1% | 30 mm | 0 mm | 18 mm | 19 mm | 20.5% | 22.7% | 
Cc1cc(C#CCOC2CCCCO2)cc(=O)o1 (stereo not given) | 2.1 µM | 22.7% | 13 mm | 17 mm | 19.3% | 4 µM | 20.5% | 18 mm | 0 mm | 30 mm | 20 mm | 34.1% | 14.8% | 
CCOCCc1cc(C)oc(=O)c1 | > 50 µM |  |  |  |  | > 50 µM |  | 0 mm |  |  |  |  |  | 
CCCCCc1cc(C)oc(=O)c1 | > 50 µM | 26.1% | 0 mm | 22 mm | 25% | > 50 µM | 25% | 22 mm | 0 mm | 0 mm | 23 mm |  |  | 
CCCCCCc1cc(C)oc(=O)c1 | > 50 µM | 23.9% | 11 mm | 25 mm | 28.4% | > 50 µM | 29.5% | 26 mm | 0 mm | 0 mm | 21 mm |  | 12.5% | 
Cc1cc(C#Cc2ccc([N+](=O)[O-])cc2)cc(=O)o1 |  | 6.8% | 0 mm | 0 mm |  |  | 10.2% | 9 mm | 0 mm | 0 mm | 6 mm |  |  | 
CC(=O)Nc1ccc(C#Cc2cc(C)oc(=O)c2)cc1 |  | 6.8% | 0 mm | 0 mm |  |  |  | 0 mm | 0 mm | 16 mm | 6 mm | 18.2% |  | 
Cc1cc(C#Cc2ccccc2)cc(=O)o1 | 1.8 µM | 21.6% | 0 mm | 20 mm | 22.7% | 4 µM | 42% | 37 mm | 0 mm | 0 mm | 19 mm |  |  | 
CCC/C=C/c1cc(C)oc(=O)c1 |  | 18.2% | 16 mm | 19 mm | 21.6% |  | 31.8% | 28 mm | 0 mm | 20 mm | 16 mm | 22.7% | 18.2% | 
Cc1cc(-c2ccccc2)cc(=O)o1 | > 50 µM | 20.5% | 0 mm | 20 mm | 22.7% | > 50 µM |  | 0 mm | 0 mm | 18 mm | 18 mm | 20.5% |  | 
Cc1ccc(-c2cc(C)oc(=O)c2)cc1 | > 50 µM | 21.6% | 0 mm | 18 mm | 20.4% | > 50 µM |  | 0 mm | 0 mm | 0 mm | 19 mm |  |  | 
CCCCC#Cc1cc(C)oc(=O)c1 | 7 µM | 19.3% | 20 mm | 20 mm | 22.7% | 15.5 µM | 51.1% | 45 mm | 0 mm | 0 mm | 17 mm |  | 22.7% | 
CCCC#Cc1cc(C)oc(=O)c1 | 4.8 µM | 20.5% | 11 mm | 22 mm | 25% | 17.8 µM | 32.9% | 29 mm | 0 mm | 21 mm | 18 mm | 23.9% | 12.5% | 
Cc1cc(/C=C/c2ccccc2)cc(=O)o1 | > 50 µM | 20.5% | 0 mm | 17 mm | 19.3% | > 50 µM | 20.5% | 18 mm | 0 mm | 0 mm | 18 mm |  |  | 
CCCCC/C=C/c1cc(C)oc(=O)c1 | > 50 µM | 20.5% | 21 mm | 18 mm | 20.5% | > 50 µM | 38.6% | 34 mm | 0 mm | 17 mm | 18 mm | 19.3% | 23.9% | 
CCCCCC/C=C/c1cc(C)oc(=O)c1 | > 50 µM | 20.5% | 20 mm | 20 mm | 22.7% | > 50 µM | 32.9% | 29 mm | 0 mm | 18 mm | 18 mm | 20.5% | 22.7% | 
CCCC/C=C/c1cc(C)oc(=O)c1 |  | 20.5% | 24 mm | 18 mm | 20.5% |  | 45.5% | 40 mm | 0 mm | 0 mm | 18 mm |  | 27.3% | 
